Measurements taken from ChEMBL document CHEMBL3425439, “Disubstituted Bis-THF Moieties as New P2 Ligands in Nonpeptidal HIV-1 Protease Inhibitors (II)” (J Med Chem, 2015).
pEC50: −log10 of the molar value.

Assays:
[1] = system: Human immunodeficiency virus 1; assay: Ratio of EC50 for HIV-1 M2 harboring protease L10I, I13V, M46I, I50V, L63P, L76V mutant to EC50 for wild type HIV-1 3B; format: functional
[2] = system: Human immunodeficiency virus 1; assay: Antiviral activity against HIV-1 M2 harboring protease L10I, I13V, M46I, I50V, L63P, L76V mutant infected in human MT4 cells assessed as inhibition of viral replication after 3 days by GFP reporter gene assay; format: functional, organism-based; conditions: Human immunodeficiency virus 1, M2, MT4, 72 h
Method in brief: (§1)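 Cell-based replication assay in MT4 cells carrying an LTR-GFP readout (HIV tat drives GFP). Serial compound concentrations were mixed with cells at 150 000 cells/mL and 200 CCID50 of virus, incubated 3 days at 37 °C, 5% CO2. Percent inhibition per concentration gave dose-response curves for EC50/pEC50. Run in quadruplicate. Mock-infected parallel cultures at the same concentrations gave CC50.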

[3] = system: Human immunodeficiency virus 1; assay: Antiviral activity against wild type HIV-1 3B infected in human MT4 cells assessed as inhibition of viral replication after 3 days by GFP reporter gene assay; format: functional, organism-based; conditions: Human immunodeficiency virus 1, 3B, MT4, 72 h
Method in brief: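 MT4 cells (150 000 cells/mL) were infected with wild-type HIV-1/LAI at 200 CCID50 across a compound concentration range. Plates were incubated 3 days at 37 °C and 5% CO2. Replication was read as GFP driven by HIV-tat binding LTR sequences. EC50 was taken from dose-response curves of percent inhibition, in quadruplicate. Mock-infected parallel cultures gave CC50 from reduced GFP.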

[4] = system: Human immunodeficiency virus 1; assay: Ratio of EC50 for HIV-1 M3 harboring protease L10I, K20R, M36I, G48V, I62V, A71V, V82A, I93L mutant to EC50 for wild type HIV-1 3B; format: functional
[5] = system: Human immunodeficiency virus 1; assay: Antiviral activity against HIV-1 M3 harboring protease L10I, K20R, M36I, G48V, I62V, A71V, V82A, I93L mutant infected in human MT4 cells assessed as inhibition of viral replication after 3 days by GFP reporter gene assay; format: functional, organism-based; conditions: Human immunodeficiency virus 1, M3, MT4, 72 h; method in brief: as §1
[6] = system: Human immunodeficiency virus 1; assay: Antiviral activity against HIV-1 M1 harboring protease L10I, M46I, I64V, I84V, L90M, I93L mutant infected in human MT4 cells assessed as inhibition of viral replication after 3 days by GFP reporter gene assay; format: functional, organism-based; conditions: Human immunodeficiency virus 1, M1, MT4, 72 h; method in brief: as §1
[7] = system: Human immunodeficiency virus 1; assay: Ratio of EC50 for HIV-1 M1 harboring protease L10I, M46I, I64V, I84V, L90M, I93L mutant to EC50 for wild type HIV-1 3B; format: functional
[8] = system: Human immunodeficiency virus 1; assay: Antiviral activity against wild type HIV-1 3B infected in human MT4 cells assessed as inhibition of viral replication after 3 days by GFP reporter gene assay in presence of human serum; format: functional, organism-based; conditions: Human immunodeficiency virus 1, 3B, MT4, 72 h

| SMILES | Ratio EC50 [1] | pEC50 [2] | pEC50 [3] | Ratio EC50 [4] | pEC50 [5] | pEC50 [6] | Ratio EC50 [7] | pEC50 [8] |
| --- | --- | --- | --- | --- | --- | --- | --- | --- |
| CNc1nc2ccc(S(=O)(=O)N(CC(C)C)C[C@@H](O)[C@H](Cc3ccccc3)NC(=O)O[C@H]3CO[C@H]4OC[C@H](F)[C@H]43)cc2o1 | 4.1 | 8.55 | 9.15 | 0.9 | 9.15 | 9.10 | 1.2 | 8.08 |
| CC(C)CN(C[C@@H](O)[C@H](Cc1ccccc1)NC(=O)O[C@H]1CO[C@H]2OC[C@H](NC(=O)OCc3ccccc3)[C@H]21)S(=O)(=O)c1ccc(N)cc1 | 16 | 7.08 | 8.30 | 0.4 | 8.74 | 8.24 | 1.1 | 7.45 |
| CC(C)CN(C[C@@H](O)[C@H](Cc1ccccc1)NC(=O)O[C@H]1CO[C@H]2OC[C@H](OC(=O)NCc3ccccc3)[C@H]21)S(=O)(=O)c1ccc(N)cc1 | 22 | 6.90 | 8.24 | 0.9 | 8.28 | 7.81 | 3.2 | 7.52 |
| CC(C)CN(C[C@@H](O)[C@H](Cc1ccccc1)NC(=O)O[C@H]1CO[C@H]2OC[C@H](OCC(=O)NCc3ccccc3)[C@H]21)S(=O)(=O)c1ccc(N)cc1 | 2.2 | 7.45 | 7.80 | 0.6 | 8.03 | 7.97 | 0.7 | 7.03 |
| CC(C)CN(C[C@@H](O)[C@H](Cc1ccccc1)NC(=O)O[C@H]1CO[C@H]2OC[C@H](Cl)[C@H]21)S(=O)(=O)c1ccc(N)cc1 | 85 | 7.50 | 9.40 | 4 | 8.82 | 8.55 | 7.5 | 8.34 |
| CNc1nc2ccc(S(=O)(=O)N(CC(C)C)C[C@@H](O)[C@H](Cc3ccccc3)NC(=O)O[C@H]3CO[C@H]4OC[C@H](NC(=O)OCc5ccccc5)[C@H]43)cc2o1 | 2 | 8.12 | 8.42 | 0.3 | 9.00 | 8.62 | 0.6 | 7.78 |
| CNc1nc2ccc(S(=O)(=O)N(CC(C)C)C[C@@H](O)[C@H](Cc3ccccc3)NC(=O)O[C@H]3CO[C@H]4OC[C@H](OC(=O)NCc5ccccc5)[C@H]43)cc2o1 | 2.4 | 7.86 | 8.24 | 0.7 | 8.40 | 8.14 | 1.2 | 7.57 |
| CNc1nc2ccc(S(=O)(=O)N(CC(C)C)C[C@@H](O)[C@H](Cc3ccccc3)NC(=O)O[C@H]3CO[C@H]4OC[C@H](OCC(=O)NCc5ccccc5)[C@H]43)cc2o1 | 0.6 | 7.82 | 7.60 | 0.3 | 8.19 | 7.87 | 0.5 | 6.99 |
| CNC(=O)CO[C@H]1CO[C@@H]2OC[C@H](OC(=O)N[C@@H](Cc3ccccc3)[C@H](O)CN(CC(C)C)S(=O)(=O)c3ccc4nc(NC)oc4c3)[C@@H]21 | 0.4 | 6.69 | 6.34 | 0.1 | 7.16 | 6.82 | 0.3 | 6.42 |
| CNc1nc2ccc(S(=O)(=O)N(CC(C)C)C[C@@H](O)[C@H](Cc3ccccc3)NC(=O)O[C@H]3CO[C@H]4OC[C@H](OCC(=O)N(C)C)[C@H]43)cc2o1 | 0.3 | 7.08 | 6.60 | 0.2 | 7.30 | 6.99 | 0.4 | 6.61 |
| C=C(F)CO[C@H]1CO[C@@H]2OC[C@H](OC(=O)N[C@@H](Cc3ccccc3)[C@H](O)CN(CC(C)C)S(=O)(=O)c3ccc4nc(NC)oc4c3)[C@@H]21 | 6.1 | 8.64 | 9.40 | 1.4 | 9.30 | 9.10 | 1.2 | 8.66 |
| CNc1nc2ccc(S(=O)(=O)N(CC(C)C)C[C@@H](O)[C@H](Cc3ccccc3)NC(=O)O[C@H]3CO[C@H]4OC[C@H](OCCC(F)(F)F)[C@H]43)cc2o1 | 5.9 | 8.55 | 9.30 | 1.6 | 9.10 | 9.05 | 1.9 | 8.09 |
| CNc1nc2ccc(S(=O)(=O)N(CC(C)C)C[C@@H](O)[C@H](Cc3ccccc3)NC(=O)O[C@H]3CO[C@H]4OC[C@H](Cl)[C@H]43)cc2o1 | 4.6 | 8.68 | 9.30 | 1.6 | 9.15 | 9.15 | 1.6 | 8.38 |
| COc1ccc(S(=O)(=O)N(CC(C)C)C[C@@H](O)[C@H](Cc2ccccc2)NC(=O)O[C@H]2CO[C@H]3OC[C@H](O)[C@H]32)cc1 | 1 | 8.17 | 8.19 | 0.2 | 8.80 | 8.16 | 1.1 | 7.91 |
| COc1ccc(S(=O)(=O)N(CC(C)C)C[C@@H](O)[C@H](Cc2ccccc2)NC(=O)O[C@H]2CO[C@H]3OC[C@H](OCC(=O)NCc4ccccc4)[C@H]32)cc1 | 7.5 | 8.36 | 9.22 | 1.7 | 9.00 | 8.48 | 5.6 | 8.34 |
| CNC(=O)CO[C@H]1CO[C@@H]2OC[C@H](OC(=O)N[C@@H](Cc3ccccc3)[C@H](O)CN(CC(C)C)S(=O)(=O)c3ccc(OC)cc3)[C@@H]21 | 2.3 | 7.80 | 8.16 | 1.2 | 8.08 | 7.84 | 2.1 | 7.79 |
| COc1ccc(S(=O)(=O)N(CC(C)C)C[C@@H](O)[C@H](Cc2ccccc2)NC(=O)O[C@H]2CO[C@H]3OC[C@H](OCC(=O)N(C)C)[C@H]32)cc1 | 3 | 7.94 | 8.42 | 0.8 | 8.54 | 8.15 | 1.8 | 8.15 |
